Source: ChEMBL document CHEMBL1138921, “Discovery of 3,5-bis(trifluoromethyl)benzyl L-arylglycinamide based potent CCR2 antagonists” (Bioorg Med Chem Lett, 2006)

Columns and labels:
[1] = Oral bioavailability in rat; type: ADME, organism-based; details: in vivo
Rattus norvegicus = assay: Systemic level in rat at 3 mg/kg, po; type: ADME, organism-based; parameters: dose 3 mg/kg, route oral; details: in vivo
Procedure, shortened: (§1)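 Rats dosed orally at 3 mg/kg; drug levels in portal and systemic blood sampled at several time points to assess first-pass metabolism.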

[2] = target: T1, Substance-K receptor (Homo sapiens) (UniProt P21452); assay: (§2) Binding affinity to human NK2 receptor
T1 sequence (whole entry): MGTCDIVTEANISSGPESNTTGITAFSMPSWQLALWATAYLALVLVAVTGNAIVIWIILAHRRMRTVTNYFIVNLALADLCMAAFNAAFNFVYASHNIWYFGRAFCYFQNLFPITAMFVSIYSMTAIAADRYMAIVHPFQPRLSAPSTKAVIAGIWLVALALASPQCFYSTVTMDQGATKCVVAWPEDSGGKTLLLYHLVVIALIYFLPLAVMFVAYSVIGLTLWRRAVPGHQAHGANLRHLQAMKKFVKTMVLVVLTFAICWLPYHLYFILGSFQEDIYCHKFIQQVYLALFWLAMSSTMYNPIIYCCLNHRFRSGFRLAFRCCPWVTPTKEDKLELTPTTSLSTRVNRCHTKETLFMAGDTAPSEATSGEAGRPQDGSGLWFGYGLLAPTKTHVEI

Substance-K receptor = target: T2, Substance-K receptor (Homo sapiens, UniProt P21452); assay: as §2
T2 sequence (P21452 whole entry): T1 sequence (whole entry)

[3] = target: T3, C-C chemokine receptor type 2 (Homo sapiens, UniProt P41597); assay: Binding affinity to CCR2 in human monocytes; type: cell-based
Procedure, shortened: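 Competition binding on human monocytes (2 × 10⁵ cells) incubated with ¹²⁵I-hMCP-1 (20–50 pM; 2200 Ci/mmol) and a range of unlabeled competitor concentrations. Buffer: 50 mM HEPES, 5 mM MgCl₂, 1 mM CaCl₂, pH 7.4, for 60 min at room temperature. Stopped by filtration through PEI-presoaked GF/B filters, washed with 25 mM HEPES pH 7.5 / 500 mM NaCl. Reported as IC50.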

[4] = Clearance in rat; type: ADME, organism-based; details: in vivo
[5] = target: T3, C-C chemokine receptor type 2; assay: Displacement of [125I]MCP1 from human CCR2 expressed in CHO cells; type: cell-based
Procedure, shortened: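 Competition binding: CHO cells stably expressing human CCR2b (5 × 10⁴) incubated with ¹²⁵I-hMCP-1 (20–50 pM) plus varied unlabeled competitor, 60 min, room temperature, in 50 mM HEPES, 5 mM MgCl₂, 1 mM CaCl₂, pH 7.4. Ended by filtration through polyethyleneimine-soaked GF/B filters, washed with 25 mM HEPES pH 7.5/500 mM NaCl. Values given as IC₅₀ or % inhibition at 1 µM.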

[6] = target: T4, C-C chemokine receptor type 1 (Homo sapiens) (UniProt P32246); assay: (§3) Binding affinity to CCR1
T4 sequence (whole entry): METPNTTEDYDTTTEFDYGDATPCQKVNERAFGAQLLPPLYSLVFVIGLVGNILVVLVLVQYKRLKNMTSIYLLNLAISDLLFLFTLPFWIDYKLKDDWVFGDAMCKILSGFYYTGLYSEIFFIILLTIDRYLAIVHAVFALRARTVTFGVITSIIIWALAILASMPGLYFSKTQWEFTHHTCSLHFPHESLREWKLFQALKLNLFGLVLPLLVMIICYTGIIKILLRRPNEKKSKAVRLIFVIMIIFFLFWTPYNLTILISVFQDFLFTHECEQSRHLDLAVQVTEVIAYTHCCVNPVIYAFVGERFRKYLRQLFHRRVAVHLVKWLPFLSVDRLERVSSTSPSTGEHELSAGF

[7] = target: T5, C-C chemokine receptor type 1 (Homo sapiens, UniProt P32246); assay: as §3
T5 sequence (P32246 whole entry): T4 sequence (whole entry)

[8] = target: T6, C-C chemokine receptor type 4 (Homo sapiens) (UniProt P51679); assay: (§4) Binding affinity to CCR4
T6 sequence (whole entry): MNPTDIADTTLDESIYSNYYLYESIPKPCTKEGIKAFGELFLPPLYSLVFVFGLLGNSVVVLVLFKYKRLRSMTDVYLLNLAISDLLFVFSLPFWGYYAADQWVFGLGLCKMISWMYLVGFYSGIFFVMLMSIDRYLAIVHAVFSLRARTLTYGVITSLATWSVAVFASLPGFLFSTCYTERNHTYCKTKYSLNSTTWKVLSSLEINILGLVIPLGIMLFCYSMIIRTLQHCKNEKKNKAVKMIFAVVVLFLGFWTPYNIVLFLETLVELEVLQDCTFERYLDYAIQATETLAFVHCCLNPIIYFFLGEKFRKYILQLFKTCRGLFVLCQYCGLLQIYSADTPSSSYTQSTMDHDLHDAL

[9] = target: T7, C-C chemokine receptor type 4 (Homo sapiens, UniProt P51679); assay: as §4
T7 sequence (P51679 whole entry): T6 sequence (whole entry)

Monocyte [10] = assay: Inhibition of MCP1-induced chemotaxis of human monocytes; type: functional, cell-based
Procedure, shortened: (§5)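 Human monocytes loaded with Calcein-AM in Hanks' buffer with 0.01% BSA, 37 °C, 30 min, then washed and resuspended in phenol red-free RPMI 1640 with 0.01% BSA. Migration toward MCP-1 measured in disposable 96-well chemotaxis plates (5.7 mm diameter wells), 1.5 × 10⁵ cells/well.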

Substance-P receptor = Substance-P receptor (Homo sapiens, UniProt P25103); assay: Binding affinity to human NK1 receptor
[11] = Half life in rat; type: ADME, organism-based; details: in vivo
[12] = target: T8, C-C chemokine receptor type 3 (Homo sapiens, UniProt P51677); assay: (§6) Binding affinity to CCR3
T8 sequence (P51677 whole entry): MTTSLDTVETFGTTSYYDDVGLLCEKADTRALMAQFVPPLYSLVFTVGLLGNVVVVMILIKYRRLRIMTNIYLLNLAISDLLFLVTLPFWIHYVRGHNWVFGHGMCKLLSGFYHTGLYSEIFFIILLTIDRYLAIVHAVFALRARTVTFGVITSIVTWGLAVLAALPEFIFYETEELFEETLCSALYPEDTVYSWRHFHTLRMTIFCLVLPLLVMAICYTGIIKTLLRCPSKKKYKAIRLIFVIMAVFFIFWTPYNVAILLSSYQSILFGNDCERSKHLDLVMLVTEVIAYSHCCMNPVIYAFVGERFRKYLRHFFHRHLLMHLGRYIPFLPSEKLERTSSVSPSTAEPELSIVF

[13] = target: T9, C-C chemokine receptor type 3 (Homo sapiens) (UniProt P51677); assay: as §6
T9 sequence (whole entry): T8 sequence (P51677 whole entry)

[14] = target: T10, Neuromedin-K receptor (Homo sapiens) (UniProt P29371); assay: (§7) Binding affinity to human NK3 receptor
T10 sequence (whole entry): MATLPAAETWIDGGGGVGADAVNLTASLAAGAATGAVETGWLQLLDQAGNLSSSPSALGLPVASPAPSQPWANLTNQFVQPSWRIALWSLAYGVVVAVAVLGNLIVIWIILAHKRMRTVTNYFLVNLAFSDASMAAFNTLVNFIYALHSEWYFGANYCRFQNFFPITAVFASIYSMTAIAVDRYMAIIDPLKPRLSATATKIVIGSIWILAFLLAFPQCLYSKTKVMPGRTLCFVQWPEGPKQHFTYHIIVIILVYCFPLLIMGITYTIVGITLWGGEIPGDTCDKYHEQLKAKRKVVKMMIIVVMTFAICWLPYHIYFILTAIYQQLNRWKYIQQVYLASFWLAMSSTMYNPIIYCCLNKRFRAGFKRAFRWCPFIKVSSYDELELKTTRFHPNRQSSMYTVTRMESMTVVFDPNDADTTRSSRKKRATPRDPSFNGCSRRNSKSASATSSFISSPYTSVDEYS

Neuromedin-K receptor = target: T11, Neuromedin-K receptor (Homo sapiens, UniProt P29371); assay: as §7
T11 sequence (P29371 whole entry): T10 sequence (whole entry)

[15] = target: T3, C-C chemokine receptor type 2; assay: Antagonist activity against CCR2 assessed as inhibition of MCP1-induced calcium flux in human monocytes; type: functional, cell-based
[16] = target: C-C chemokine receptor type 5 (Homo sapiens, UniProt P51681)
[17] = Portal level in rat at 3 mg/kg, po after 1 hr; type: ADME, organism-based; parameters: dose 3 mg/kg, route oral; details: portal vein (blood or plasma not stated), read-out: Activity; procedure, shortened: as §1
[18] = target: C-C chemokine receptor type 8 (Homo sapiens, UniProt P51685); assay: Binding affinity to CCR8
Monocyte [19] = assay: Inhibition of MCP1-induced chemotaxis of human monocytes at 10 uM; type: functional; procedure, shortened: as §5

T3 sequence (P41597 whole entry): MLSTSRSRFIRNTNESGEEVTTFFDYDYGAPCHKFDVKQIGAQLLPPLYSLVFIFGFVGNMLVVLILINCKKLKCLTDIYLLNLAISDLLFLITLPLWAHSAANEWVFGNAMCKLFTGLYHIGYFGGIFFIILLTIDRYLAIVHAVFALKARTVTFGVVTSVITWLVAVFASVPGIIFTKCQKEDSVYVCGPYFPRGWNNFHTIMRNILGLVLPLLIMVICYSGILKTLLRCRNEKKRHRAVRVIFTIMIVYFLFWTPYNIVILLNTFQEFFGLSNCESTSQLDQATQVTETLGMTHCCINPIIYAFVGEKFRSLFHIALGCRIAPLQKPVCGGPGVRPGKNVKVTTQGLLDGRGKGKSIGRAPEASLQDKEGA
Sequence of Substance-P receptor (P25103 whole entry): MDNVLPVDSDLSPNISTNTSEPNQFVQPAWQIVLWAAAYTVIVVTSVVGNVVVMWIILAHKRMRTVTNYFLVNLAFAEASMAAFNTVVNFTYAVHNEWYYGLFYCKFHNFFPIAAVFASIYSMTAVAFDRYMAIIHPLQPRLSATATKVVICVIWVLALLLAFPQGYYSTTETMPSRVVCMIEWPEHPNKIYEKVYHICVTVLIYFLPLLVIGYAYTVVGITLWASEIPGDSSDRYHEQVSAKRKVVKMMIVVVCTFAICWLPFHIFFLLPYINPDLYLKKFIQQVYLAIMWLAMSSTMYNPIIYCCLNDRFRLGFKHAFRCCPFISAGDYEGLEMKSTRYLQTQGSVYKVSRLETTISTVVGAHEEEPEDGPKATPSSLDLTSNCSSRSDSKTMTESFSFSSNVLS
Sequence of C-C chemokine receptor type 8 (P51685 whole entry): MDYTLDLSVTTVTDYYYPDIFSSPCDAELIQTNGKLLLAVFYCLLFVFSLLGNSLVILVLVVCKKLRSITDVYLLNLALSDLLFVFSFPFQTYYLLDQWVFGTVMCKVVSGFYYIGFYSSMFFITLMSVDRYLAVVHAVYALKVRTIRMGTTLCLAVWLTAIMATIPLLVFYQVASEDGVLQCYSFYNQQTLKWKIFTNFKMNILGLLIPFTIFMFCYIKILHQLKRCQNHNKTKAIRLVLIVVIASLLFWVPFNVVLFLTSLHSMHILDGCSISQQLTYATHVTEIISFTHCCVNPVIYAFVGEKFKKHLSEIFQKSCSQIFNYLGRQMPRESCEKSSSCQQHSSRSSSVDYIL
Sequence of C-C chemokine receptor type 5 (P51681 whole entry): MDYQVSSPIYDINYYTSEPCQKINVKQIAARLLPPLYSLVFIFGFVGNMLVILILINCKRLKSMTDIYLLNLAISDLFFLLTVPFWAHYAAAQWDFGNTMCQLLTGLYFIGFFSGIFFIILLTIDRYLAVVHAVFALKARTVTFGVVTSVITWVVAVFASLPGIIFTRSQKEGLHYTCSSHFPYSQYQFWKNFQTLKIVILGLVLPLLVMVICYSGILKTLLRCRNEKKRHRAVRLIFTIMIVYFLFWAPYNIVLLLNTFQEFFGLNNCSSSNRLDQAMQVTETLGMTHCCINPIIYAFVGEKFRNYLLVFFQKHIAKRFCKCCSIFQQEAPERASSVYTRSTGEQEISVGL

`O=C(NCc1cc(C(F)(F)F)cc(C(F)(F)F)c1)[C@@H](NCCN1CCCCC1)c1ccsc1` showed a bioavailability [1] of 4.5%, an Activity (Rattus norvegicus) of under 20 ng/mL and an Activity [2] of 20%. For the same molecule, the IC50 (Substance-K receptor) was over 1000 nM, the IC50 [3] was 30 nM and the clearance [4] was 80 mL/min/kg. It also gave an IC50 [5] of 39 nM, an Activity [6] of -19% and an IC50 [7] of over 1000 nM. It also gave an Activity [8] of 6%, an IC50 [9] of over 2000 nM and an IC50 (Monocyte [10]) of 9.6 nM. The Activity (Substance-P receptor) was 31%, the IC50 (Substance-P receptor) was over 100 nM and the half-life [11] was 1.8 h. It also gave an IC50 [12] of over 1000 nM, an Activity [13] of 2% and an Activity [14] of 10%. For the same molecule, the IC50 (Neuromedin-K receptor) was over 1000 nM, the IC50 [15] was 50 nM and the IC50 [16] was over 1000 nM. For the same molecule, the concentration at 1 h [17] was over 300 ng/mL, the Activity [18] was 15% and the IC50 [18] was over 1000 nM.

Work on `CN(CCN1CCCCC1)c1ccc(-c2nc3cc(Cl)c(Cl)cc3[nH]2)cc1` yielded an inhibition at 10 µM (Monocyte [19]) of 100%.
